ChEMBL document CHEMBL1629690, “Development of hexadecyloxypropyl tenofovir (CMX157) for treatment of infection caused by wild-type and nucleoside/nucleotide-resistant HIV” (Antimicrob Agents Chemother, 2010)

Experiments:
[1] = test system: Human immunodeficiency virus 1; test: Antiviral activity against HIV1 isolate 215 harboring reverse transcriptase D67N/K70E mutant gene by phenosense assay relative to wild type; assay type: functional
Method in brief: (§1)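 PhenoSense HIV recombinant virus assay: patient-derived HIV-1 with major NRTI resistance mutations tested against increasing drug concentrations to give inhibition curves. EC50 is the concentration giving 50% inhibition. Fold change is the test recombinant EC50 divided by the EC50 of a drug-sensitive wild-type reference virus. Panel of 30 NRTI-resistant isolates plus two wild-type viruses.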

[2] = test system: Human immunodeficiency virus 1; test: Antiviral activity against HIV1 isolate 201 harboring reverse transcriptase M41L/L210W/T215Y mutant gene by phenosense assay relative to wild type; assay type: functional; method in brief: as §1
[3] = test system: Human immunodeficiency virus 1; test: Antiviral activity against HIV1 isolate 201 harboring reverse transcriptase M41L/L210W/T215Y mutant gene by phenosense assay; assay type: functional, organism-based; conditions: Human immunodeficiency virus 1, isolate 201
Method in brief: (§2)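 Recombinant-virus PhenoSense HIV assay run on a panel of 30 NRTI-resistant HIV-1 mutants and two wild-type viruses. Each virus is tested across increasing drug concentrations to give an inhibition curve and EC50. Fold change is the test recombinant EC50 divided by the EC50 of the drug-sensitive wild-type reference virus.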

[4] = test system: Human immunodeficiency virus 1; test: Antiviral activity against HIV1 isolate 069 harboring reverse transcriptase D67E/T69SSG/V75M/M184V/L210W/T215Y mutant gene by phenosense assay; assay type: functional, organism-based; conditions: Human immunodeficiency virus 1, isolate 069; method in brief: as §2
[5] = test system: Human immunodeficiency virus 1; test: Antiviral activity against HIV1 isolate 200 harboring reverse transcriptase M41L/L210W/T215Y mutant gene by phenosense assay relative to wild type; assay type: functional; method in brief: as §2
[6] = test system: Human immunodeficiency virus 1; test: Antiviral activity against HIV1 isolate 188 harboring reverse transcriptase T215Y/M184V mutant gene by phenosense assay; assay type: functional, organism-based; conditions: Human immunodeficiency virus 1, isolate 188; method in brief: as §2
[7] = test system: Human immunodeficiency virus 1; test: Antiviral activity against HIV1 isolate 215 harboring reverse transcriptase D67N/K70E mutant gene by phenosense assay; assay type: functional, organism-based; conditions: Human immunodeficiency virus 1, isolate 215; method in brief: as §1
[8] = test system: Human immunodeficiency virus 1; test: Antiviral activity against HIV1 isolate 212 harboring reverse transcriptase L210W/T215Y mutant gene by phenosense assay relative to wild type; assay type: functional; method in brief: as §1
[9] = test system: Human immunodeficiency virus 1; test: Antiviral activity against HIV1 isolate 212 harboring reverse transcriptase L210W/T215Y mutant gene by phenosense assay; assay type: functional, organism-based; conditions: Human immunodeficiency virus 1, isolate 212; method in brief: as §1
[10] = test system: Human immunodeficiency virus 1; test: Antiviral activity against HIV1 isolate 066 harboring reverse transcriptase 184V mutant gene by phenosense assay relative to wild type; assay type: functional; method in brief: as §2
[11] = test system: Human immunodeficiency virus 1; test: Antiviral activity against HIV1 isolate 060 harboring reverse transcriptase M41L/D67N/K70R/L210W/T215Y/K219E mutant gene by phenosense assay relative to wild type; assay type: functional; method in brief: as §2
[12] = test system: Human immunodeficiency virus 1; test: Antiviral activity against HIV1 isolate 211 harboring reverse transcriptase D67N/K70R/T215F/K219E/M184V mutant gene by phenosense assay; assay type: functional, organism-based; conditions: Human immunodeficiency virus 1, isolate 211; method in brief: as §1
[13] = test system: Human immunodeficiency virus 1; test: Antiviral activity against HIV1 isolate 069 harboring reverse transcriptase D67E/T69SSG/V75M/M184V/L210W/T215Y mutant gene by phenosense assay relative to wild type; assay type: functional; method in brief: as §2
[14] = test system: Human immunodeficiency virus 1; test: Antiviral activity against HIV1 isolate 067 harboring reverse transcriptase A62V/D67G/T69SVG/V75I/T215I mutant gene by phenosense assay relative to wild type; assay type: functional; method in brief: as §2
[15] = test system: Human immunodeficiency virus 1; test: Antiviral activity against HIV1 isolate 192 harboring reverse transcriptase M41L/T215Y mutant gene by phenosense assay; assay type: functional, organism-based; conditions: Human immunodeficiency virus 1, isolate 192; method in brief: as §2
[16] = test system: Human immunodeficiency virus 1; test: Antiviral activity against HIV1 isolate 203 harboring reverse transcriptase M41L/L210W/T215Y/M184V mutant gene by phenosense assay relative to wild type; assay type: functional; method in brief: as §1
[17] = test system: Human immunodeficiency virus 1; test: Antiviral activity against HIV1 isolate 066 harboring reverse transcriptase 184V mutant gene by phenosense assay; assay type: functional, organism-based; conditions: Human immunodeficiency virus 1, isolate 066; method in brief: as §2
[18] = test system: Human immunodeficiency virus 1; test: Antiviral activity against HIV1 isolate 194 harboring reverse transcriptase M41L/T215Y/M184V mutant gene by phenosense assay relative to wild type; assay type: functional; method in brief: as §2
[19] = test system: Human immunodeficiency virus 1; test: Antiviral activity against HIV1 isolate 174 harboring reverse transcriptase M184V mutant gene obtained as site-directed mutant of NL4-3 by phenosense assay relative to wild type; assay type: functional; method in brief: as §2
[20] = test system: Human immunodeficiency virus 1; test: Antiviral activity against HIV1 isolate 185 harboring reverse transcriptase T215Y mutant gene by phenosense assay; assay type: functional, organism-based; conditions: Human immunodeficiency virus 1, isolate 185; method in brief: as §2
[21] = test system: Human immunodeficiency virus 1; test: Antiviral activity against HIV1 isolate 061 harboring reverse transcriptase M41L/D67N/K70R/M184V/L210W/T215Y/K219E mutant gene by phenosense assay; assay type: functional, organism-based; conditions: Human immunodeficiency virus 1, isolate 061; method in brief: as §2
[22] = test system: Human immunodeficiency virus 1; test: Antiviral activity against HIV1 isolate 157 harboring reverse transcriptase L74V/M184V mutant gene by phenosense assay relative to wild type; assay type: functional; method in brief: as §2
[23] = test system: Human immunodeficiency virus 1; test: Antiviral activity against HIV1 isolate 056 expressing wild type reverse transcriptase gene by phenosense assay; assay type: functional, organism-based; conditions: Human immunodeficiency virus 1, isolate 056
Method in brief: (§3)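 In the PhenoSense recombinant virus assay, virus was tested against increasing drug concentrations. EC50 came from the inhibition curve and was compared with a drug-sensitive reference virus.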

[24] = test system: Human immunodeficiency virus 1; test: Antiviral activity against HIV1 isolate 162 harboring reverse transcriptase A62V/V75I/F77L/Y115F/F116Y/Q151M/M184V mutant gene by phenosense assay; assay type: functional, organism-based; conditions: Human immunodeficiency virus 1, isolate 162; method in brief: as §2
[25] = test system: Human immunodeficiency virus 1; test: Antiviral activity against HIV1 isolate 060 harboring reverse transcriptase M41L/D67N/K70R/L210W/T215Y/K219E mutant gene by phenosense assay; assay type: functional, organism-based; conditions: Human immunodeficiency virus 1, isolate 060; method in brief: as §2
[26] = test system: Human immunodeficiency virus 1; test: Antiviral activity against HIV1 isolate 180 harboring reverse transcriptase K65R mutant gene obtained as site-directed mutant of NL4-3 by phenosense assay; assay type: functional, organism-based; conditions: Human immunodeficiency virus 1, isolate 180; method in brief: as §2
[27] = test system: Human immunodeficiency virus 1; test: Antiviral activity against HIV1 isolate 200 harboring reverse transcriptase M41L/L210W/T215Y mutant gene by phenosense assay; assay type: functional, organism-based; conditions: Human immunodeficiency virus 1, isolate 200; method in brief: as §2
[28] = test system: Human immunodeficiency virus 1; test: Antiviral activity against HIV1 isolate 204 harboring reverse transcriptase M41L/L210W/T215Y/M184V mutant gene by phenosense assay relative to wild type; assay type: functional; method in brief: as §1
[29] = test system: Human immunodeficiency virus 1; test: Antiviral activity against HIV1 isolate 206 harboring reverse transcriptase D67N/K70R mutant gene by phenosense assay relative to wild type; assay type: functional; method in brief: as §1
[30] = test system: Human immunodeficiency virus 1; test: Antiviral activity against HIV1 isolate 204 harboring reverse transcriptase M41L/L210W/T215Y/M184V mutant gene by phenosense assay; assay type: functional, organism-based; conditions: Human immunodeficiency virus 1, isolate 204; method in brief: as §1
[31] = test system: Human immunodeficiency virus 1; test: Antiviral activity against HIV1 isolate 220 harboring reverse transcriptase K70E/M184V mutant gene by phenosense assay relative to wild type; assay type: functional; method in brief: as §1
[32] = test system: Human immunodeficiency virus 1; test: Antiviral activity against HIV1 isolate 153 harboring reverse transcriptase L74V mutant gene by phenosense assay; assay type: functional, organism-based; conditions: Human immunodeficiency virus 1, isolate 153; method in brief: as §2
[33] = test system: Human immunodeficiency virus 1; test: Antiviral activity against HIV1 isolate 185 harboring reverse transcriptase T215Y mutant gene by phenosense assay relative to wild type; assay type: functional; method in brief: as §2
[34] = test system: Human immunodeficiency virus 1; test: Antiviral activity against HIV1 isolate 188 harboring reverse transcriptase T215Y/M184V mutant gene by phenosense assay relative to wild type; assay type: functional; method in brief: as §2
[35] = test system: Human immunodeficiency virus 1; test: Antiviral activity against HIV1 isolate 057 expressing wild type reverse transcriptase gene by phenosense assay; assay type: functional, organism-based; conditions: Human immunodeficiency virus 1, isolate 057; method in brief: as §3
[36] = test system: Human immunodeficiency virus 1; test: Antiviral activity against HIV1 isolate 166 harboring reverse transcriptase L74V mutant gene obtained as site-directed mutant of NL4-3 by phenosense assay; assay type: functional, organism-based; conditions: Human immunodeficiency virus 1, isolate 166; method in brief: as §2

Nc1nc(=O)n([C@@H]2CS[C@H](CO)O2)cc1F [EMTRICITABINE]
fold change (FC) [1]: 3 | fold change (FC) [2]: 1.9 | EC50 [3]: 2.2 µM | EC50 [4]: > 100 µM | fold change (FC) [5]: 3.7 | EC50 [6]: > 100 µM | EC50 [7]: 3.4 µM | fold change (FC) [8]: 2.3 | EC50 [9]: 2.6 µM | fold change (FC) [10]: >88 | fold change (FC) [11]: 6.9 | EC50 [12]: > 100 µM | fold change (FC) [13]: >88 | fold change (FC) [14]: 26 | EC50 [15]: 3.1 µM | fold change (FC) [16]: >88 | EC50 [17]: > 100 µM | fold change (FC) [18]: >88 | fold change (FC) [19]: >88 | EC50 [20]: 2.6 µM | EC50 [21]: > 100 µM | fold change (FC) [22]: >88 | EC50 [23]: 0.89 µM | EC50 [24]: > 100 µM | EC50 [25]: 11 µM | EC50 [26]: 13 µM | EC50 [27]: 4.2 µM | fold change (FC) [28]: >88 | fold change (FC) [29]: 2.9 | EC50 [30]: > 100 µM | fold change (FC) [31]: >88 | EC50 [32]: 2.1 µM | fold change (FC) [33]: 2.3 | fold change (FC) [34]: >88 | EC50 [35]: 1.6 µM | EC50 [36]: 1.7 µM

Nc1ccn([C@@H]2CS[C@H](CO)O2)c(=O)n1 [LAMIVUDINE]
fold change (FC) [1]: 2.9 | fold change (FC) [2]: 1.6 | EC50 [3]: 5.9 µM | EC50 [4]: > 300 µM | fold change (FC) [5]: 2.7 | EC50 [6]: > 300 µM | EC50 [7]: 11 µM | fold change (FC) [8]: 1.9 | EC50 [9]: 7.3 µM | fold change (FC) [10]: >80 | fold change (FC) [11]: 5.1 | EC50 [12]: > 300 µM | fold change (FC) [13]: >80 | fold change (FC) [14]: 12 | EC50 [15]: 7.6 µM | fold change (FC) [16]: >80 | EC50 [17]: > 300 µM | fold change (FC) [18]: >80 | fold change (FC) [19]: >80 | EC50 [20]: 6.1 µM | EC50 [21]: > 300 µM | fold change (FC) [22]: >80 | EC50 [23]: 3.2 µM | EC50 [24]: > 300 µM | EC50 [25]: 22 µM | EC50 [26]: 43 µM | EC50 [27]: 10.3 µM | fold change (FC) [28]: >80 | fold change (FC) [29]: 2.1 | EC50 [30]: > 300 µM | fold change (FC) [31]: >80 | EC50 [32]: 7 µM | fold change (FC) [33]: 1.6 | fold change (FC) [34]: >80 | EC50 [35]: 4.4 µM | EC50 [36]: 6.1 µM

Cc1cn([C@H]2C[C@H](N=[N+]=[N-])[C@@H](CO)O2)c(=O)[nH]c1=O [ZIDOVUDINE]
fold change (FC) [1]: 0.21 | fold change (FC) [2]: 98 | EC50 [3]: 2.7 µM | EC50 [4]: 8.7 µM | fold change (FC) [5]: 100 | EC50 [6]: 0.071 µM | EC50 [7]: 0.006 µM | fold change (FC) [8]: 7.6 | EC50 [9]: 0.21 µM | fold change (FC) [10]: 0.63 | fold change (FC) [11]: 400 | EC50 [12]: 0.19 µM | fold change (FC) [13]: 320 | fold change (FC) [14]: >920 | EC50 [15]: 0.56 µM | fold change (FC) [16]: 3.2 | EC50 [17]: 0.017 µM | fold change (FC) [18]: 6.5 | fold change (FC) [19]: 0.34 | EC50 [20]: 1 µM | EC50 [21]: 2.2 µM | fold change (FC) [22]: 0.22 | EC50 [24]: 4.2 µM | EC50 [25]: 16 µM | EC50 [26]: 0.014 µM | EC50 [27]: 2.7 µM | fold change (FC) [28]: 3.9 | fold change (FC) [29]: 28 | EC50 [30]: 0.11 µM | fold change (FC) [31]: 0.13 | EC50 [32]: 0.011 µM | fold change (FC) [33]: 38 | fold change (FC) [34]: 2.6 | EC50 [35]: 0.017 µM | EC50 [36]: 0.014 µM
